Assay results: ChEMBL document CHEMBL1124798, “Design of peptidomimetic delta opioid receptor antagonists using the message-address concept” (J Med Chem, 1990)
Where a SMILES comes first, the peptide text is derived from it. [ ]: non-standard residue; d: D form. The star is where a group is joined. Tyr(Nα,Nα-allyl2) = C=CCN(CC=C)[C@@H](Cc1ccc(O)cc1)C(=O)*; Aib = CC(C)(N)C(=O)O

How the values were obtained:
[1] = target: Kappa-type opioid receptor (Cavia porcellus) (UniProt P41144); assay: Opioid receptor kappa 1 antagonistic activity was measured by the displacement of ethylketazocine in the guinea pig ileum at a concentration of 100 nM; assay type: functional, tissue-based
Kappa-type opioid receptor (Cavia porcellus), sequence (P41144 whole entry): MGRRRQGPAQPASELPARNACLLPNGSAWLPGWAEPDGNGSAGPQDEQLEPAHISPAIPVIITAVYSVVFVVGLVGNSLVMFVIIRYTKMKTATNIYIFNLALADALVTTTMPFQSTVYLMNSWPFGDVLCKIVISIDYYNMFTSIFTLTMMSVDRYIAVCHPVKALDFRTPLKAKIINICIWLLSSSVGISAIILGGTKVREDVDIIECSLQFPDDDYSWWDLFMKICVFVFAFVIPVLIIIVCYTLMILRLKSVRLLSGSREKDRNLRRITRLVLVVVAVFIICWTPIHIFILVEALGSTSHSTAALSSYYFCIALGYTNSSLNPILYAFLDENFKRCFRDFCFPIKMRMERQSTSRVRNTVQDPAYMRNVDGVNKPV
Procedure, shortened: (§1)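 Guinea pig ileum. Antagonist (nM, as stated on line) incubated 15 min before testing. Agonists: morphine (μ) and ethylketazocine (κ).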

[2] = target: Kappa-type opioid receptor (Cavia porcellus) (UniProt P41144); assay: Opioid receptor kappa antagonistic activity was measured by the displacement of ethylketazocine in the guinea pig ileum at a concentration of 100 nM; assay type: functional, tissue-based; procedure, shortened: as §1
[3] = target: Delta-type opioid receptor (Mus musculus) (UniProt P32300); assay: Opioid receptor delta antagonistic activity was measured by the displacement of DADLE in the mouse vas deferens at a concentration of 100 nM; assay type: functional
Delta-type opioid receptor (Mus musculus), sequence (P32300 whole entry): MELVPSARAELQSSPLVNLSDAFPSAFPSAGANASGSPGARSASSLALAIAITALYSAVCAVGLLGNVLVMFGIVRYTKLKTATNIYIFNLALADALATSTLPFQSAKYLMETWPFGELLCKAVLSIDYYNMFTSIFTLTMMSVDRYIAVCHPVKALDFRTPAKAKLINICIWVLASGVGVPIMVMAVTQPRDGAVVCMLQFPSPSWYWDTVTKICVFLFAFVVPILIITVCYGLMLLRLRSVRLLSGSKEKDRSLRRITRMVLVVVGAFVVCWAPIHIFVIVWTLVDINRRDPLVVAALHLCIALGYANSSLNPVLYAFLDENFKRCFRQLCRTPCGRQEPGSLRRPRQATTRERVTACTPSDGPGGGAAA
Procedure, shortened: (§2)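 Mouse vas deferens. Antagonist (nM, as stated on line) incubated with the preparation 15 min before testing. δ agonist [D-Ala2,D-Leu5]enkephalin.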

[4] = target: Mu-type opioid receptor (Cavia porcellus) (UniProt P97266); assay: Opioid receptor mu 1 antagonistic activity was measured by the displacement of morphine in the guinea pig ileum at a concentration of 100 nM; assay type: functional, tissue-based; procedure, shortened: as §1
Mu-type opioid receptor (Cavia porcellus), sequence (P97266 whole entry): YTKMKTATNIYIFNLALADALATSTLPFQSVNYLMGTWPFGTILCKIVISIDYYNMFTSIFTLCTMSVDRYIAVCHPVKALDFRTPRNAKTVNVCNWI

[5] = target: Delta-type opioid receptor (Mus musculus) (UniProt P32300); assay: Opioid receptor delta 1 antagonistic activity was measured by the displacement of DADLE in the mouse vas deferens at a concentration of 100 nM; assay type: functional; procedure, shortened: as §2
[6] = target: Delta-type opioid receptor (Mus musculus) (UniProt P32300); assay: Antagonist potency was determined as the ratio of [antagonist] to (IC50 ratio-1) for opioid receptor delta 1; assay type: functional
Procedure, shortened: (§3)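 Ke (nM) = [antagonist]/(IC50 ratio − 1). IC50 ratio is agonist IC50 with antagonist over the control IC50 in the same preparation. Antagonist preincubated 15 min. Agonists: DADLE in mouse vas deferens (δ); morphine (μ) and ethylketazocine (κ) in guinea pig ileum. n ≥ 3.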

[7] = target: Kappa-type opioid receptor (Cavia porcellus) (UniProt P41144); assay: Antagonist potency was determined as the ratio of [antagonist] to (IC50 ratio-1) for Opioid receptor kappa 1; assay type: functional; procedure, shortened: as §3
[8] = target: Mu-type opioid receptor (Cavia porcellus) (UniProt P97266); assay: Opioid receptor mu antagonistic activity was measured by the displacement of morphine in the guinea pig ileum at a concentration of 100 nM; assay type: functional, tissue-based; procedure, shortened: as §1
[9] = target: Mu-type opioid receptor (Cavia porcellus) (UniProt P97266); assay: Antagonist potency was determined as the ratio of [antagonist] to (IC50 ratio-1) for Opioid receptor mu 1; assay type: functional; procedure, shortened: as §3
Mu-type opioid receptor [10] = target: T1, Mu-type opioid receptor (Cavia porcellus, UniProt P97266); assay: Binding affinity was measured by the displacement of [3H]- DAMGO in guinea pig brain membrane of opioid receptor mu; assay type: cell membranes
T1 sequence (P97266 whole entry): as above
Procedure, shortened: (§4)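 Radioligand displacement from guinea pig brain membranes, modified Werling method. μ sites: [3H]DAMGO. δ sites: [3H]DADLE with 1 μM DAMGO. κ sites: [3H]ethylketazocine with 1 μM DAMGO.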

[11] = target: Opioid receptors; delta & kappa (Homo sapiens) (UniProt P41145+P41143); assay: Selectivity ratio was determined from Ke value of Opioid receptor kappa 1 and Opioid receptor delta 1; assay type: protein assay; details: Cavia porcellus
Opioid receptors; delta & kappa (Homo sapiens), sequence (P41143 whole entry, looked up): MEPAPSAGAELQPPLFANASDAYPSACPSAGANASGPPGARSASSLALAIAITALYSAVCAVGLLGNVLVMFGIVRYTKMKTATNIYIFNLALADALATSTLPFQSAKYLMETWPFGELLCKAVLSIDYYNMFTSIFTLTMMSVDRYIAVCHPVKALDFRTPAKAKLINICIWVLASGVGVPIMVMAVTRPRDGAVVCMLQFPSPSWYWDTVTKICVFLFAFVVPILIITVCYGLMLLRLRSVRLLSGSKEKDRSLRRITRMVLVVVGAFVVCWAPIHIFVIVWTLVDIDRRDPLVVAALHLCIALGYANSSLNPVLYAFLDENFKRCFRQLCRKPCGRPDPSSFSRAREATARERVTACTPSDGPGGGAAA
Opioid receptors; delta & kappa (Homo sapiens), sequence (P41145 whole entry, looked up): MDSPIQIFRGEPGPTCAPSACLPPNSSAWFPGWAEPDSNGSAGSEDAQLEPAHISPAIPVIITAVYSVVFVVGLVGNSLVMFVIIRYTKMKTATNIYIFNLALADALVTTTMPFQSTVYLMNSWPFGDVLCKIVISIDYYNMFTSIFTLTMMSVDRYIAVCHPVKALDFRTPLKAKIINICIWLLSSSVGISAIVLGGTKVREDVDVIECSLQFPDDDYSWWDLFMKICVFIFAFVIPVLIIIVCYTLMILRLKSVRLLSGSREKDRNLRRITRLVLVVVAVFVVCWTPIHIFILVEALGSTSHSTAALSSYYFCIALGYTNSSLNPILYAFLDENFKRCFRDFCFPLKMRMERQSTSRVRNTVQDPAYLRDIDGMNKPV
Procedure, shortened: (§5)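 Ratios of Ke values, μ/δ or κ/δ. Each Ke = [antagonist]/(IC50 ratio − 1). δ from DADLE in mouse vas deferens; μ (morphine) and κ (ethylketazocine) in guinea pig ileum. 15 min antagonist preincubation, n ≥ 3.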

[12] = target: T2, Kappa-type opioid receptor (Cavia porcellus, UniProt P41144); assay: Binding affinity was measured by the displacement of [3H]- EK in guinea pig brain membrane of Opioid receptor kappa 1; assay type: cell membranes; procedure, shortened: as §4
T2 sequence (P41144 whole entry): as the sequence (P41144 whole entry) above

[13] = target: T2, Kappa-type opioid receptor; assay: Binding affinity was measured by the displacement of [3H]- EK in guinea pig brain membrane of opioid receptor kappa; assay type: cell membranes; procedure, shortened: as §4
Mu-type opioid receptor [14] = target: T1, Mu-type opioid receptor; assay: Binding affinity was measured by the displacement of [3H]- DAMGO in guinea pig brain membrane of Opioid receptor mu 1; assay type: cell membranes; procedure, shortened: as §4
[15] = target: Opioid receptors; mu & delta (Homo sapiens) (UniProt P41143+P35372); assay: Selectivity ratio was determined from Ke value of Opioid receptor mu 1 and Opioid receptor delta 1; assay type: protein assay; details: Cavia porcellus; procedure, shortened: as §5
Opioid receptors; mu & delta (Homo sapiens), sequence (P35372 whole entry, looked up): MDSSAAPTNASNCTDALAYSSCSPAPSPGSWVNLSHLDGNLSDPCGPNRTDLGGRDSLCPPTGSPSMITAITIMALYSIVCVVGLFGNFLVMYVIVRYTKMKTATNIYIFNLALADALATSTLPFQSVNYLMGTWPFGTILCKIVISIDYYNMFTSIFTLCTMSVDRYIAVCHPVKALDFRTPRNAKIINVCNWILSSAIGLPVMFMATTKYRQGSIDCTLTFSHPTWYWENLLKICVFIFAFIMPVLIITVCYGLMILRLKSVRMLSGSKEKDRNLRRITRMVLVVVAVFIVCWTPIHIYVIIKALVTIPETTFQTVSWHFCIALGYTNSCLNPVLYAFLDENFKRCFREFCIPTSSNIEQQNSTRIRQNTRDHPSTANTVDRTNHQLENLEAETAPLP
Opioid receptors; mu & delta (Homo sapiens), sequence (P41143 whole entry, looked up): as the sequence (P41143 whole entry, looked up) above

| Structure (SMILES) | IC50 ratio [1] | IC50 ratio [2] | IC50 ratio [3] | IC50 ratio [4] | IC50 ratio [5] | Ke [6] [nM] | Ke [7] [nM] | IC50 ratio [8] | Ke [9] [nM] | Ki (Mu-type opioid receptor [10]) [nM] | Selectivity ratio [11] | Ki [12] [nM] | Ki [13] [nM] | Ki (Mu-type opioid receptor [14]) [nM] | Selectivity ratio [15] |
| --- | --- | --- | --- | --- | --- | --- | --- | --- | --- | --- | --- | --- | --- | --- | --- |
| CN1CC[C@]23c4c5ccc(O)c4O[C@H]2c2c(c4ccccc4n2C)C[C@@]3(O)[C@H]1C5 | 0.5 | 0.5 | 1.2 | 0.74 | 1.2 | > 416 | > 200 | 0.74 | > 135 |  |  |  |  |  |  |
| Oc1ccc2c3c1O[C@H]1c4[nH]c5c(Br)cccc5c4C[C@@]4(O)[C@@H](C2)N(CC2CC2)CC[C@]314 | 1.7 | 1.7 | 85 | 2.2 | 85 | 1.2 | > 143 | 2.2 | 83 | 29 | > 121 | 333 | 333 | 29 | 71 |
| Cc1cccc2c3c([nH]c12)[C@@H]1Oc2c(O)ccc4c2[C@@]12CCN(CC1CC1)[C@H](C4)[C@]2(O)C3 | 1.3 | 1.3 | 67 | 7.1 | 67 |  | > 333 | 7.1 |  |  | > 221 |  |  |  |  |
| Oc1ccc2c3c1O[C@H]1c4[nH]c5c(F)cccc5c4C[C@@]4(O)[C@@H](C2)N(CC2CC2)CC[C@]314 | 1.3 | 1.3 | 287 | 5.3 | 287 | 0.35 | > 333 | 5.3 | 23 | 49 | > 951 | 321 | 321 | 49 | 67 |
| CC(=O)O[C@@]12Cc3c([nH]c4ccccc34)[C@@H]3Oc4c(O)ccc5c4[C@@]31CCN(CC1CC1)[C@@H]2C5 | 1.8 | 1.8 | 43 | 1.4 | 43 | 2.4 | > 127 | 1.4 | > 263 |  | > 54 |  |  |  | > 111 |
| COc1ccc2c3c1O[C@H]1c4[nH]c5ccccc5c4C[C@@]4(O)[C@@H](C2)N(CC2CC2)CC[C@]314 | 0.6 | 0.6 | 1.5 | 1.3 | 1.5 | > 200 | > 167 | 1.3 | > 333 | 550 |  | > 1000 | > 1000 | 550 |  |
| Oc1ccc2[nH]c3c(c2c1)C[C@@]1(O)[C@H]2Cc4ccc(O)c5c4[C@@]1(CCN2CC1CC1)[C@H]3O5 | 3.1 | 3.1 | 4.7 | 6.4 | 4.7 | 27 | 48 | 6.4 | 19 |  | 1.8 |  |  |  | 0.7 |
| Oc1ccc2c3c1O[C@H]1c4[nH]c5cc(F)ccc5c4C[C@@]4(O)[C@@H](C2)N(CC2CC2)CC[C@]314 | 1.6 | 1.6 | 24 | 1.8 | 24 | 4.4 | > 167 | 1.8 | > 125 |  | > 38 |  |  |  | > 28 |
| C=CCN1CC[C@]23c4c5ccc(O)c4O[C@H]2c2[nH]c4ccccc4c2C[C@@]3(O)[C@H]1C5 | 2.2 | 2.2 | 93 | 1.1 | 93 | 1.1 | > 82 | 1.1 | > 714 | 104 | > 75 | 321 | 321 | 104 | > 655 |
| CC(C)(S)[C@@H](NC(=O)[C@H](Cc1ccc(O)cc1)NC(=O)CNC(=O)[C@H](NC(=O)[C@@H](N)Cc1ccccc1)C(C)(C)S)C(=O)O |  |  |  |  |  |  |  |  |  |  | 202 |  |  |  | 52 |
| Oc1ccc2c3c1O[C@H]1c4[nH]c5cc6ccccc6cc5c4C[C@@]4(O)[C@@H](C2)N(CC2CC2)CC[C@]314 | 0.91 | 0.91 | 4.7 | 0.85 | 4.7 | 27 | > 100 | 0.85 | > 118 |  | > 4 |  |  |  | > 4 |
| Oc1ccc2c3c1O[C@H]1c4[nH]c5c(ccc6ccccc65)c4C[C@@]4(O)[C@@H](C2)N(CC2CC2)CC[C@]314 | 0.9 | 0.9 | 12.1 | 1.2 | 12.1 | 9 | > 111 | 1.2 | > 500 |  | > 12 |  |  |  | > 55 |
| Oc1ccc2c3c1O[C@H]1c4[nH]c5c(O)cccc5c4C[C@@]4(O)[C@@H](C2)N(CC2CC2)CC[C@]314 | 1.4 | 1.4 | 239 | 1.9 | 239 | 0.42 | > 250 | 1.9 | > 111 |  | > 595 |  |  |  | > 264 |
| COc1cccc2c3c([nH]c12)[C@@H]1Oc2c(O)ccc4c2[C@@]12CCN(CC1CC1)[C@H](C4)[C@]2(O)C3 | 1.5 | 1.5 | 66 | 3 | 66 | 1.5 | > 185 | 3 | 50 | 16 | > 120 | 43 | 43 | 16 | 32 |
| C=CCN(CC=C)[C@@H](Cc1ccc(O)cc1)C(=O)NC(C)(C)C(=O)NC(C)(C)C(=O)N[C@@H](Cc1ccccc1)C(=O)N[C@@H](CC(C)C)C(=O)O ({Tyr(Nα,Nα-allyl2)}-[Aib][Aib]FL-OH) | 0.8 | 0.8 | 15.6 | 0.6 | 15.6 | 69 | > 1250 | 0.6 | > 1670 | > 1000 | > 18 | > 1000 | > 1000 | > 1000 | > 24 |
| CN1CC[C@]23c4c5ccc(O)c4O[C@H]2c2[nH]c4ccccc4c2C[C@@]3(O)[C@H]1C5 [OXYMORPHINDOLE] | 0.6 | 0.6 | 1.6 | 0.9 | 1.6 | 5 | > 167 | 0.9 | > 111 | 468 |  | 4470 | 4470 | 468 |  |
| Cc1ccc2c3c([nH]c2c1)[C@@H]1Oc2c(O)ccc4c2[C@@]12CCN(CC1CC1)[C@H](C4)[C@]2(O)C3 | 1.7 | 1.7 | 30 | 2.8 | 30 | 3.5 | > 143 | 2.8 | 55 |  | > 41 |  |  |  | 16 |
| CCOc1cccc2c3c([nH]c12)[C@@H]1Oc2c(O)ccc4c2[C@@]12CCN(CC1CC1)[C@H](C4)[C@]2(O)C3 | 0.67 | 0.67 | 178 | 8.3 | 178 | 0.57 |  | 8.3 | 13 |  |  |  |  |  | 24 |
| Oc1ccc2c3c1O[C@H]1c4[nH]c5ccccc5c4C[C@@]4(O)[C@@H](C2)N(CC2CC2)CC[C@]314 [NALTRINDOLE] |  |  |  |  |  |  |  |  |  |  |  | 332 | 332 | 3.8 |  |
